According to ChEMBL document CHEMBL5653631, “A Potent and Selective ULK1 Inhibitor Suppresses Autophagy and Sensitizes Cancer Cells to Nutrient Stress” (iScience, 2018):

Assays:
[1] = target: Homeodomain-interacting protein kinase 2 (Homo sapiens) (UniProt Q9H2X6); assay: Inhibition of human recombinant HIPK2 at 500 nM related to control ULK1
[2] = target: Serine/threonine-protein kinase MARK2 (Homo sapiens) (UniProt Q7KZI7); assay: Inhibition of human recombinant MARK2 at 500 nM in presence of ATP by radiometric assay relative to control
[3] = target: Serine/threonine-protein kinase D2 (Homo sapiens) (UniProt Q9BZL6); assay: Inhibition of human recombinant PKD2 at 500 nM related to control ULK1
[4] = target: Serine/threonine-protein kinase SIK2 (Homo sapiens) (UniProt Q9H0K1); assay: Inhibition of human recombinant QIK at 500 nM in presence of ATP by radiometric assay relative to control
[5] = target: Receptor-type tyrosine-protein kinase FLT3 (Homo sapiens) (UniProt P36888); assay: Inhibition of human recombinant FLT3 at 500 nM related to control ULK1
[6] = target: Serine/threonine-protein kinase PAK 1 (Homo sapiens) (UniProt Q13153); assay: Inhibition of human recombinant PAK1 at 15 nM in presence of ATP by radiometric assay relative to control
[7] = target: Mitogen-activated protein kinase kinase kinase kinase 4 (Homo sapiens) (UniProt O95819); assay: Inhibition of human recombinant HGK at 15 nM in presence of ATP by radiometric assay relative to control
[8] = target: Serine/threonine-protein kinase WNK2 (Homo sapiens) (UniProt Q9Y3S1); assay: Inhibition of human recombinant Wnk2 at 15 nM in presence of ATP by radiometric assay relative to control
Sequence of Serine/threonine-protein kinase WNK2 (Homo sapiens) (Q9Y3S1 whole entry): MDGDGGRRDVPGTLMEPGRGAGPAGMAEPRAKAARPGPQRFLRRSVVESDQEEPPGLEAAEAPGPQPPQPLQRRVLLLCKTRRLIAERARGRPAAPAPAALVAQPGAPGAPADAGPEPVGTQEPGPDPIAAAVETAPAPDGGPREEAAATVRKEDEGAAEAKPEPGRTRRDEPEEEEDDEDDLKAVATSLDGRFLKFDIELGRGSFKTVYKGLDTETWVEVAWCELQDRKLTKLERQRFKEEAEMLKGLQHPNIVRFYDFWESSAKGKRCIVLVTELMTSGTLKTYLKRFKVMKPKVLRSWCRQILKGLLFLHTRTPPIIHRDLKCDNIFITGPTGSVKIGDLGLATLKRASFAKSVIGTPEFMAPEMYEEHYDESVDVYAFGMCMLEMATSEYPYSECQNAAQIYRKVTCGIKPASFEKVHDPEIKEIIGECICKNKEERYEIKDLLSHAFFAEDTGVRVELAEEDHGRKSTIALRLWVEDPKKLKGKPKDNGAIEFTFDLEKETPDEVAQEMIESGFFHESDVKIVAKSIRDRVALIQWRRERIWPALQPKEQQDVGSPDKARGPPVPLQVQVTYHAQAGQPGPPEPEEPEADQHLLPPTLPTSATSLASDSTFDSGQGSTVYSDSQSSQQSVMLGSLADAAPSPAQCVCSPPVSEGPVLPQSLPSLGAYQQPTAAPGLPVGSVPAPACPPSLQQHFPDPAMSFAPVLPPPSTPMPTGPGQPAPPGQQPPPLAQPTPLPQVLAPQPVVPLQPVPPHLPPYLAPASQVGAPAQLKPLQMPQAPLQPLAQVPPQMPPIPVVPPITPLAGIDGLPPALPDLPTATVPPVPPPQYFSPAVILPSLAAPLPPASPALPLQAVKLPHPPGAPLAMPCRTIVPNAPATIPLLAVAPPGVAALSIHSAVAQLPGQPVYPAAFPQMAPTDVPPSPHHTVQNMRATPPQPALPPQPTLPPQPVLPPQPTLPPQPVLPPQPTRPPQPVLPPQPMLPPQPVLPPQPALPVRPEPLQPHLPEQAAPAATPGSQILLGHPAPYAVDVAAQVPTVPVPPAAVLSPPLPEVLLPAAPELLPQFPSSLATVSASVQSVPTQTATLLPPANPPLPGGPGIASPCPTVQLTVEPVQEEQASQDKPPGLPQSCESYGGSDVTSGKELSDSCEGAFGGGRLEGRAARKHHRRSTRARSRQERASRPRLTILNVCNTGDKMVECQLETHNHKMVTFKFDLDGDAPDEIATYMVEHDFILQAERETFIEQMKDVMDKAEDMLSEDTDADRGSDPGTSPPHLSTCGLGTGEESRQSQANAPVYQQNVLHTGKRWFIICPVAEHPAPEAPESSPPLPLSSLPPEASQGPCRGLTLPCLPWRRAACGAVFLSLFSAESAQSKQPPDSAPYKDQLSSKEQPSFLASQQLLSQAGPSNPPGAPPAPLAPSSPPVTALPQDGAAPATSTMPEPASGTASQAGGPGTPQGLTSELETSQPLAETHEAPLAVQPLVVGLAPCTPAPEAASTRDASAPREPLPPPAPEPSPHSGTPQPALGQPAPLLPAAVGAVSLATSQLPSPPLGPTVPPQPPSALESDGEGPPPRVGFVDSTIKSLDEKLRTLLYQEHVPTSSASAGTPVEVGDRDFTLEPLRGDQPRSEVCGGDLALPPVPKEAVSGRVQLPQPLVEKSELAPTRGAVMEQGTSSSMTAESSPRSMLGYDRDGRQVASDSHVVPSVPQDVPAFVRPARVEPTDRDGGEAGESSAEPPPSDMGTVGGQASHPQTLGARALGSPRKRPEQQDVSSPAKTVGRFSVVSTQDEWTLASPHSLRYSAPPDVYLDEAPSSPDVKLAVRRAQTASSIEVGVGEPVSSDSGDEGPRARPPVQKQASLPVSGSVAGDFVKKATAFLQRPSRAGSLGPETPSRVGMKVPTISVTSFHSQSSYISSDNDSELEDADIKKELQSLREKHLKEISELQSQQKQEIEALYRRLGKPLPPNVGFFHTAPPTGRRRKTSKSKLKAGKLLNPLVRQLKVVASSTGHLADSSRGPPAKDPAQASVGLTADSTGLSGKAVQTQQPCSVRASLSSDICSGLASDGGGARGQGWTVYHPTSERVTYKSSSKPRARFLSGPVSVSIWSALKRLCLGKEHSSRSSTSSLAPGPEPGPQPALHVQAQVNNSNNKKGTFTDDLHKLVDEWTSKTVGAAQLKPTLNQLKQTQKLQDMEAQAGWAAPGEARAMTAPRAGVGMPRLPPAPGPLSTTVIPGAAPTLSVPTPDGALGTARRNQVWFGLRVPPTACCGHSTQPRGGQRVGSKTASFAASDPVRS

[9] = target: Vascular endothelial growth factor receptor 3 (Homo sapiens) (UniProt P35916); assay: Inhibition of human recombinant FLT4 at 15 nM in presence of ATP by radiometric assay relative to control
[10] = target: Cell division cycle 7-related protein kinase (Homo sapiens) (UniProt O00311); assay: Inhibition of human recombinant CDC7 at 40 nM related to control ULK1
[11] = target: T1, Serine/threonine-protein kinase Chk1 (Homo sapiens) (UniProt O14757); assay: Inhibition of human recombinant CHK1 at 40 nM in presence of ATP by radiometric assay relative to control
T1 sequence (whole entry): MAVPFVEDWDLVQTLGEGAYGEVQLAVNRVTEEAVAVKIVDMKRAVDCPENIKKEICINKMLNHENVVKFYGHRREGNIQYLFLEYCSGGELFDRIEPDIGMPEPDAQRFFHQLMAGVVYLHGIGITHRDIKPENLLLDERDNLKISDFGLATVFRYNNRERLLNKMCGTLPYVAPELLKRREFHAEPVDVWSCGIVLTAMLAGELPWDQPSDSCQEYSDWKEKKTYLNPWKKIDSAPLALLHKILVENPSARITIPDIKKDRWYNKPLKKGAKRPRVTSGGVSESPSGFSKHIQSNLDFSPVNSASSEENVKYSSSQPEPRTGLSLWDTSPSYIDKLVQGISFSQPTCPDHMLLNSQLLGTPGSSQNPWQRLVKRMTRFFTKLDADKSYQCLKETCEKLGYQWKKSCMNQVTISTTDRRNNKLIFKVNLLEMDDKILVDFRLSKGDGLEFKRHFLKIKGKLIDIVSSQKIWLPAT

[12] = target: Dual specificity protein kinase CLK2 (Homo sapiens) (UniProt P49760); assay: Inhibition of human recombinant CLK2 at 40 nM related to control ULK1
Sequence of Dual specificity protein kinase CLK2 (Homo sapiens) (P49760 whole entry, looked up): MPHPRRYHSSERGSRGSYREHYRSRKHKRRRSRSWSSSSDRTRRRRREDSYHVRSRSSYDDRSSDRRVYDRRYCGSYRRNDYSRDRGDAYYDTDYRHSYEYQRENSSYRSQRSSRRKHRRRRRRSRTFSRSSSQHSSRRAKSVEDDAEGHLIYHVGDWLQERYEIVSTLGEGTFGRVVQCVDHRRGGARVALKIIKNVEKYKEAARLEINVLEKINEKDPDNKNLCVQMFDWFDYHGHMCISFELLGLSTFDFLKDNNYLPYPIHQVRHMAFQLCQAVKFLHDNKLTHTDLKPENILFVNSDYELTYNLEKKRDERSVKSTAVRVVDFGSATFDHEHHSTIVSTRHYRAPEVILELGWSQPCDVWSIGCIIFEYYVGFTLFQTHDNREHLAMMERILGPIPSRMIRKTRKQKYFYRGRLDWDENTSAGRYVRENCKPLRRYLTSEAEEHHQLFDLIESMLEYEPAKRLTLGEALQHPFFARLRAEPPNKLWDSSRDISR

[13] = target: Ephrin type-A receptor 4 (Homo sapiens) (UniProt P54764); assay: Inhibition of human recombinant EphA4 at 40 nM related to control ULK1
Sequence of Ephrin type-A receptor 4 (Homo sapiens) (P54764 whole entry): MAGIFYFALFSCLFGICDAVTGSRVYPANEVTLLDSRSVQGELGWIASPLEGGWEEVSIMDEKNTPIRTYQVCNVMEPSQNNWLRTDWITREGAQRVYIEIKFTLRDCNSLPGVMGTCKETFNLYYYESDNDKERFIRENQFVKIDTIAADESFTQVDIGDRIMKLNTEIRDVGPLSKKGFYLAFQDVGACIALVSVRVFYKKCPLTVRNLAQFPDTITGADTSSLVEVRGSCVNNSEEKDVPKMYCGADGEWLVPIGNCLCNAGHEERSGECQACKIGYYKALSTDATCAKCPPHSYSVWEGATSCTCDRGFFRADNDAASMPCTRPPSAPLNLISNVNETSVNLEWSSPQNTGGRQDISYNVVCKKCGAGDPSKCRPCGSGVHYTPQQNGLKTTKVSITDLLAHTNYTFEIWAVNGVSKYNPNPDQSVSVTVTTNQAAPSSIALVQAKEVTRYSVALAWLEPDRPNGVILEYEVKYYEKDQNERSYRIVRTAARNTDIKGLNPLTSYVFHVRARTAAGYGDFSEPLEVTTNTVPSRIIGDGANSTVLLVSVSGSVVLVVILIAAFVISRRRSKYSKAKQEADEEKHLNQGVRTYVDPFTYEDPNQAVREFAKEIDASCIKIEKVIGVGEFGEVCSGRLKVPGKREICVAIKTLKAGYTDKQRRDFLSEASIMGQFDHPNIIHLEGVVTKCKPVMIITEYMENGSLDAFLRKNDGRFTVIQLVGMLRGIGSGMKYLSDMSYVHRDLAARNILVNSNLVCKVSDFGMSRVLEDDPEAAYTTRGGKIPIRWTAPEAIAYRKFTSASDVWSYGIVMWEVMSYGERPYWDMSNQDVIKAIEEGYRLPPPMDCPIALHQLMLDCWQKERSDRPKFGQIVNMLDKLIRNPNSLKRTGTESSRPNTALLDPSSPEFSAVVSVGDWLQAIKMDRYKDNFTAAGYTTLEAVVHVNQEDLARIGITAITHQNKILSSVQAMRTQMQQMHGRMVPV

[14] = target: Serine/threonine-protein kinase 24 (Homo sapiens) (UniProt Q9Y6E0); assay: Inhibition of human recombinant MST3 at 40 nM related to control ULK1
Sequence of Serine/threonine-protein kinase 24 (Homo sapiens) (Q9Y6E0 whole entry, looked up): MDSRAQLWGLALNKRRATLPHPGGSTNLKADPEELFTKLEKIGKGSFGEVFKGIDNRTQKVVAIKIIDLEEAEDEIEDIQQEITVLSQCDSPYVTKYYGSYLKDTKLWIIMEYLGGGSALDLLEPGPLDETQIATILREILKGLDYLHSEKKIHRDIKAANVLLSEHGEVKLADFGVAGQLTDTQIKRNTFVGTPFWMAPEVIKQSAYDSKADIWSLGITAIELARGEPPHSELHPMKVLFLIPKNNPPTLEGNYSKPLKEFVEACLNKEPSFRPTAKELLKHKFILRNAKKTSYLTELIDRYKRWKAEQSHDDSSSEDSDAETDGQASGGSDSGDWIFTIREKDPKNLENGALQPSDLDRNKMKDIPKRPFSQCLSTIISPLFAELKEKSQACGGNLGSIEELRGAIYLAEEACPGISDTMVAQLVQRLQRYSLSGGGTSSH

[15] = target: T2, Activin receptor type-1 (Homo sapiens) (UniProt Q04771); assay: Inhibition of human recombinant ALK2 at 40 nM related to control ULK1
T2 sequence (whole entry): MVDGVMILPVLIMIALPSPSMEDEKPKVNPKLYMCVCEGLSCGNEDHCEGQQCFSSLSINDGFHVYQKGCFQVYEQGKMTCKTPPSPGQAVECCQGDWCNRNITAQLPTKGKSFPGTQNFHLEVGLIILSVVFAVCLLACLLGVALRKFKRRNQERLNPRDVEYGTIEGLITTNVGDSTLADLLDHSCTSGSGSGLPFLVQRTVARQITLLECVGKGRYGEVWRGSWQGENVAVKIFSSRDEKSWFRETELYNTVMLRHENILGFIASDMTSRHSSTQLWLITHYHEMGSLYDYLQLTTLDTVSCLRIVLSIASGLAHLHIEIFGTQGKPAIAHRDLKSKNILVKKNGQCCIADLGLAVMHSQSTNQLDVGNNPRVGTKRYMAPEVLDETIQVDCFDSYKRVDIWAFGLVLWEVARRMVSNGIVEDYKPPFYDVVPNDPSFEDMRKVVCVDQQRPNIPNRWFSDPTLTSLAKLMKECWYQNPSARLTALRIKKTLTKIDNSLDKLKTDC
Outline: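 Radiometric activity assays in a panel of 327 human recombinant kinases, each run in duplicate at one inhibitor concentration. Activity remaining is expressed as percent of vehicle control, and percent inhibition is calculated as 100% minus percent activity remaining.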

[16] = target: Leukocyte tyrosine kinase receptor (Homo sapiens) (UniProt P29376); assay: Inhibition of human recombinant LTK at 40 nM related to control ULK1
Sequence of Leukocyte tyrosine kinase receptor (Homo sapiens) (P29376 whole entry): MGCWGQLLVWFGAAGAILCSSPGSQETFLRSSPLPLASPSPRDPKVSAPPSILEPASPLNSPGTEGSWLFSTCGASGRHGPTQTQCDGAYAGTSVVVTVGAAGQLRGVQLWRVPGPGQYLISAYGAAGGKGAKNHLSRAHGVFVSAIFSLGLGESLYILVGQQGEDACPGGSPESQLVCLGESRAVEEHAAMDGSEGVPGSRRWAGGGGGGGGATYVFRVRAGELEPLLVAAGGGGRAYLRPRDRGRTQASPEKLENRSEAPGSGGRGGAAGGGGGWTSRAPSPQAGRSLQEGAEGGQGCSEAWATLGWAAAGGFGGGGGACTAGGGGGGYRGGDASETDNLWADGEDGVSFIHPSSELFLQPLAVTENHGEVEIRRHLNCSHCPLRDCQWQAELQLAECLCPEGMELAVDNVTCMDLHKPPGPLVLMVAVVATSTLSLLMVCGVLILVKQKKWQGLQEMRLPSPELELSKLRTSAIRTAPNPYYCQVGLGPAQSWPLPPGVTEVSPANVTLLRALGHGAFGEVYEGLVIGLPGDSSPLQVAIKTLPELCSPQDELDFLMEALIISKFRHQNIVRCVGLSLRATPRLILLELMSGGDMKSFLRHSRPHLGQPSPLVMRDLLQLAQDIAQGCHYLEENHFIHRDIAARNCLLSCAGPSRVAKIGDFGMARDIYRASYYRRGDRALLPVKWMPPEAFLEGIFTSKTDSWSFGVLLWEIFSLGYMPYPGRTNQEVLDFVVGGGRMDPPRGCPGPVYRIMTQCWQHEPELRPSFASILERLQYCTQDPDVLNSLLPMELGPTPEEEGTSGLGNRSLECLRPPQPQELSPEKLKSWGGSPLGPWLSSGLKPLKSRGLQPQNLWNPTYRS

[17] = target: T3, Serine/threonine-protein kinase 17A (Homo sapiens) (UniProt Q9UEE5); assay: Inhibition of human recombinant DRAK1 at 40 nM related to control ULK1
T3 sequence (whole entry): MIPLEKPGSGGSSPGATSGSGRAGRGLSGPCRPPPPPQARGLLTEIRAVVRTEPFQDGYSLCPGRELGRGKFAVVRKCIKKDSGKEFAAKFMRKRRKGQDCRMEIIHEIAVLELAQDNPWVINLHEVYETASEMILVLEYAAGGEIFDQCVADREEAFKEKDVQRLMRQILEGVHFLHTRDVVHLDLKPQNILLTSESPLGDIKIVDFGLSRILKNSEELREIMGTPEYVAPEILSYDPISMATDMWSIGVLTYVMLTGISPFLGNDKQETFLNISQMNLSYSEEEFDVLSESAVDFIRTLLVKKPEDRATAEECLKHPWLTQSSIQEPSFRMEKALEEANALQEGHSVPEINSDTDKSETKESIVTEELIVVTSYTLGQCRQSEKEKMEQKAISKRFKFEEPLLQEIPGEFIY

[18] = target: Casein kinase I isoform gamma-3 (Homo sapiens) (UniProt Q9Y6M4); assay: Inhibition of human recombinant CK1g3 at 40 nM related to control ULK1

Question: With CNC(=O)c1ccccc1Oc1nc(Nc2cc(OC)c(OC)c(OC)c2)ncc1Br as the molecule, how does the fold change (FC) [1] read?
Answer: The fold change (FC) was 0.

Question: What about the inhibition [2] of the same molecule?
Answer: The inhibition was 50%.

Question: And the fold change (FC) [3]?
Answer: The fold change (FC) was 0.16.

Question: What about the inhibition [4] of the same molecule?
Answer: Its inhibition is 0%.

Question: And the fold change (FC) [5]?
Answer: The fold change (FC) was 0.77.

Question: What does the source list for CC(C)[C@H](NC(=O)c1cc(-c2cnn3cc(-c4ccc(OCCN5CCCCC5)cc4)cnc23)cs1)C(F)(F)F?
Answer: inhibition [6]: 0%; inhibition [7]: 0%; inhibition [8]: 2%; inhibition [9]: 35%

Question: With O=C(N[C@@H](C1CC1)C(F)(F)F)c1cc(-c2cnn3cc(-c4ccc(F)cc4)cnc23)cs1 as the molecule, how does the fold change (FC) [10] read?
Answer: The fold change (FC) was 0.53.

Question: What about the inhibition [11] of the same molecule?
Answer: Its inhibition is 0%.

Question: What about the fold change (FC) [12] of the same molecule?
Answer: Its fold change (FC) is 0.26.

Question: What about the fold change (FC) [13] of the same molecule?
Answer: The fold change (FC) was 0.

Question: And the fold change (FC) [14]?
Answer: The fold change (FC) was 0.27.

Question: What about the fold change (FC) [15] of the same molecule?
Answer: The fold change (FC) was 0.77.

Question: What about the fold change (FC) [16] of the same molecule?
Answer: The fold change (FC) was 0.

Question: What about the fold change (FC) [17] of the same molecule?
Answer: The fold change (FC) was 1.07.

Question: What about the fold change (FC) [18] of the same molecule?
Answer: Its fold change (FC) is 0.05.
